Measurements gathered from unrelated publications.
Protocols differ between the studies behind these lines.
DYRK1A: Dual specificity tyrosine-phosphorylation-regulated kinase 1A (DYRK1A, Homo sapiens, UniProt Q13627)
PDGFRB: Platelet-derived growth factor receptor beta (PDGFRB, Homo sapiens, UniProt P09619)

Compound | target | test | setting | measurement | value
NC/C(=C\F)COc1cccc(Cn2c(=S)[nH]c(=O)c3[nH]cnc32)c1 | Alpha-1D adrenergic receptor (ADRA1D, Homo sapiens, UniProt P25100) | ligand displacement, radioligand | 10 µM | inhibition | < 50%
Cc1cc(O)c(-c2ccc([C@@H](C)CN(C)C)cc2)c2c1[nH]c(=O)c1sccc12 | Ephrin type-B receptor 3 (EPHB3, Homo sapiens, UniProt P54753) | cell-free assay, inhibitor | 0.1 µM | inhibition | -4.48%
O=C1C2C3CC(C(Br)C3Br)C2C(=O)N1CC1CCCO1 (stereo not shown) | DYRK1A | enzyme activity, inhibitor, ADP detection | 10 µM | inhibition | 41.5%
Nc1ncnc2c1ncn2[C@@H]1O[C@H](COP(=O)(O)OP(=O)(O)OP(=O)(O)O)[C@@H](O)[C@H]1O | Inositol-tetrakisphosphate 1-kinase (Homo sapiens, UniProt Q13572) | enzyme activity, substrate, ADP detection |  | Km | 2.7 µM
Cc1cc(F)cc2c(CCC(=O)N[C@@H]3C(=O)NC[C@H]3O)c(-c3ccc(F)cc3)[nH]c12 | Muscarinic acetylcholine receptor M3 (CHRM3, Homo sapiens, UniProt P20309) | cell-free assay | 10 µM | inhibition | 0%
COc1ccc2oc(-c3ccc4nc(N)oc4c3)c/c(=N\c3ccccc3NC(=O)CCN)c2c1 | PDGFRB | binding | 1 µM | remaining binding | 107%
C#Cc1cc(-c2cc(Nc3nc(N[C@@H](C)c4ccc(F)cn4)ncc3Cl)n[nH]2)ccc1C=O | Dual specificity tyrosine-phosphorylation-regulated kinase 3 (DYRK3, Homo sapiens, UniProt O43781) | enzyme activity, inhibitor | 0.2 µM | inhibition | 4.84%
Brc1cc(Br)c2ccncc2c1Br | DYRK1A | enzyme activity, inhibitor, ADP detection | 10 µM | inhibition | 41.5%
CCCCC(=O)Nc1ccc(-c2ccc3ncn(CCC)c(=O)c3c2)cn1 | Serine/threonine-protein kinase 25 (STK25, Homo sapiens, UniProt O00506) | binding, competition with immobilised ligand | 0.5 µM | remaining binding | 85%
Cc1nc(Sc2nc(C)nc3sc4c(c23)CCC4)c2c3c(sc2n1)CCC3 | DYRK1A | enzyme activity, inhibitor, ADP detection | 10 µM | inhibition | 47.4%
N#Cc1ccc(NC(=O)Nc2ccccc2)cc1 | PDGFRB | cell-free assay, competition with immobilised ligand | 25 µM | inhibition | 67%
CC(C)(C)C1CCc2c(C(=O)N/N=C/c3ccsc3)csc2C1 (stereo not shown) | DYRK1A | enzyme activity, inhibitor, ADP detection | 10 µM | inhibition | 23.1%
C1=C/COCc2cc(ccc2OCCN2CCCC2)Nc2nccc(n2)-c2cccc(c2)COC/1 | Myosin light chain kinase 2, skeletal/cardiac muscle (MYLK2, Homo sapiens, UniProt Q9H1R3) | binding | 0.1 µM | remaining binding | 76%
